Converted amounts (≈) assume the structure as drawn.
Experiments:
[1] = Genotoxicity against Salmonella typhimurium TA1535/pSK1002 assessed as induction ratio at 5 mg/ml by umuC assay in presence of S9 fraction; format: toxicity, organism-based; settings: salmonella enterica subsp. enterica serovar typhimurium, Salmonella typhimurium TA1535/pSK1002 with S9 fraction
Procedure, shortened: (§1)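 umuC Easy CS: TA1535/pSK1002 grown overnight in ampicillin TG medium at 37 °C, then exposed 2 h at 37 °C to compounds at 5, 2.5, 1.25, 0.63 mg/mL with or without S9. Diluted into fresh medium for 2 h growth (OD600), then β-galactosidase with ONPG 30 min at 28 °C, OD420. Positive controls 2-aminoanthracene (+S9), […] (−S9).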

Salmonella typhimurium [2] = experiment: Genotoxicity against Salmonella typhimurium TA98 assessed as fold increase in revertants at 1.25 mg/ml after 90 mins by Ames MPF test in absence of S9 fraction relative to baseline; format: toxicity, organism-based; settings: salmonella enterica subsp. enterica serovar typhimurium, 1.5 h
Procedure, shortened: (§2)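 Ames MPF fluctuation test, TA98 and TA100: overnight cultures reincubated 90 min, then exposed 90 min at 37 °C to compounds at 0.156-5 mg/mL (in DMSO) with or without 4.5% v/v S9; indicator medium added, 48 wells per sample scored yellow after 48 h, triplicate. Fold over baseline = mean positive wells / (mean of DMSO control + 1 SD).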

Salmonella typhimurium [3] = experiment: Genotoxicity against Salmonella typhimurium TA98 assessed as fold increase in revertants at 2.5 mg/ml after 90 mins by Ames MPF test in absence of S9 fraction relative to baseline; format: toxicity, organism-based; settings: salmonella enterica subsp. enterica serovar typhimurium, 1.5 h; procedure, shortened: as §2
Salmonella typhimurium [4] = experiment: Genotoxicity against Salmonella typhimurium TA100 assessed as fold increase in revertants at 1.25 mg/ml after 90 mins by Ames MPF test in presence of S9 fraction relative to baseline; format: toxicity, organism-based; settings: salmonella enterica subsp. enterica serovar typhimurium, s9, 1.5 h; procedure, shortened: as §2
[5] = Genotoxicity against Salmonella typhimurium TA1535/pSK1002 assessed as induction ratio at 0.63 mg/ml by umuC assay in presence of S9 fraction; format: toxicity, organism-based; settings: salmonella enterica subsp. enterica serovar typhimurium, Salmonella typhimurium TA1535/pSK1002 with S9 fraction; procedure, shortened: as §1
NIH3T3 = experiment: Cytotoxicity against mouse NIH/3T3 cells after 24 hrs by XTT assay; format: cell-based; settings: NIH3T3, 24 h
Procedure, shortened: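 Mouse NIH3T3 fibroblasts grown in DMEM with fetal calf serum, penicillin/streptomycin, 37 °C, 5% CO2; 20,000 cells/well, treated after 24 h with 0.00316 µM-10 mM compound for 24 h. Viability via XTT (3 h, OD 480 nm, reference 680 nm); % inhibition computed and IC50 fitted by non-linear regression.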

Nakaseomyces glabratus = experiment: Antifungal activity against Candida glabrata Osmangazi University clinical isolate after 24 hrs by microdilution susceptibility assay; format: functional
Procedure, shortened: (§3)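 Broth microdilution in Mueller Hinton Broth, compounds from DMSO stocks diluted serially; inocula standardized to 10^6 CFU/mL (McFarland 0.5) from overnight MHB cultures. Plates held 37 °C for 24 h; MIC taken as first well without turbidity, aided by 1% tetrazolium violet added for 3 h at 37 °C. Ketoconazole reference.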

Salmonella typhimurium [6] = experiment: Genotoxicity against Salmonella typhimurium TA1535/pSK1002 assessed as growth factor ratio at 0.63 mg/ml by umuC assay in presence of S9 fraction; format: toxicity, organism-based; settings: salmonella enterica subsp. enterica serovar typhimurium; procedure, shortened: as §1
Salmonella typhimurium [7] = experiment: Genotoxicity against Salmonella typhimurium TA98 assessed as fold increase in revertants at 0.3125 mg/ml after 90 mins by Ames MPF test in absence of S9 fraction relative to baseline; format: toxicity, organism-based; settings: salmonella enterica subsp. enterica serovar typhimurium, 1.5 h; procedure, shortened: as §2
Salmonella typhimurium [8] = experiment: Genotoxicity against Salmonella typhimurium TA100 assessed as fold increase in revertants at 0.156 mg/ml after 90 mins by Ames MPF test in absence of S9 fraction relative to baseline; format: toxicity, organism-based; settings: salmonella enterica subsp. enterica serovar typhimurium, 1.5 h; procedure, shortened: as §2
Candida albicans = experiment: Antifungal activity against Candida albicans clinical isolate after 24 hrs by microdilution susceptibility assay; format: functional; procedure, shortened: as §3
Salmonella typhimurium [9] = experiment: Genotoxicity against Salmonella typhimurium TA1535/pSK1002 assessed as growth factor ratio at 5 mg/ml by umuC assay in presence of S9 fraction; format: toxicity, organism-based; settings: salmonella enterica subsp. enterica serovar typhimurium; procedure, shortened: as §1
Salmonella typhimurium [10] = experiment: Genotoxicity against Salmonella typhimurium TA1535/pSK1002 assessed as growth factor ratio at 2.5 mg/ml by umuC assay in presence of S9 fraction; format: toxicity, organism-based; settings: salmonella enterica subsp. enterica serovar typhimurium; procedure, shortened: as §1
Salmonella typhimurium [11] = experiment: Genotoxicity against Salmonella typhimurium TA100 assessed as fold increase in revertants at 0.625 mg/ml after 90 mins by Ames MPF test in presence of S9 fraction relative to baseline; format: toxicity, organism-based; settings: salmonella enterica subsp. enterica serovar typhimurium, s9, 1.5 h; procedure, shortened: as §2
Pichia kudriavzevii = experiment: Antifungal activity against Candida krusei NRRL Y-7179 after 24 hrs by microdilution susceptibility assay; format: functional; settings: NRRL Y-7179, 24 h; procedure, shortened: as §3
Salmonella typhimurium [12] = experiment: Genotoxicity against Salmonella typhimurium TA1535/pSK1002 assessed as induction ratio at 0.63 mg/ml by umuC assay in absence of S9 fraction; format: toxicity, organism-based; settings: salmonella enterica subsp. enterica serovar typhimurium; procedure, shortened: as §1
Salmonella typhimurium [13] = experiment: Genotoxicity against Salmonella typhimurium TA100 assessed as fold increase in revertants at 5 mg/ml after 90 mins by Ames MPF test in presence of S9 fraction relative to baseline; format: toxicity, organism-based; settings: salmonella enterica subsp. enterica serovar typhimurium, s9, 1.5 h; procedure, shortened: as §2
Salmonella typhimurium [14] = experiment: Genotoxicity against Salmonella typhimurium TA1535/pSK1002 assessed as growth factor ratio at 1.25 mg/ml by umuC assay in absence of S9 fraction; format: toxicity, organism-based; settings: salmonella enterica subsp. enterica serovar typhimurium; procedure, shortened: as §1
Salmonella typhimurium [15] = experiment: Genotoxicity against Salmonella typhimurium TA98 assessed as fold increase in revertants at 0.625 mg/ml after 90 mins by Ames MPF test in presence of S9 fraction relative to baseline; format: toxicity, organism-based; settings: salmonella enterica subsp. enterica serovar typhimurium, s9, 1.5 h; procedure, shortened: as §2
Salmonella typhimurium [16] = experiment: Genotoxicity against Salmonella typhimurium TA98 assessed as fold increase in revertants at 0.156 mg/ml after 90 mins by Ames MPF test in absence of S9 fraction relative to baseline; format: toxicity, organism-based; settings: salmonella enterica subsp. enterica serovar typhimurium, 1.5 h; procedure, shortened: as §2
[17] = Genotoxicity against Salmonella typhimurium TA1535/pSK1002 assessed as induction ratio at 2.5 mg/ml by umuC assay in absence of S9 fraction; format: toxicity, organism-based; settings: salmonella enterica subsp. enterica serovar typhimurium, Salmonella typhimurium TA1535/pSK1002 without S9 fraction; procedure, shortened: as §1
Cyberlindnera jadinii = experiment: Antifungal activity against Candida utilis NRRL Y-900 after 24 hrs by microdilution susceptibility assay; format: functional; settings: Williopsis jadinii, NRRL Y-900, 24 h; procedure, shortened: as §3
Salmonella typhimurium [18] = experiment: Genotoxicity against Salmonella typhimurium TA98 assessed as fold increase in revertants at 0.156 mg/ml after 90 mins by Ames MPF test in presence of S9 fraction relative to baseline; format: toxicity, organism-based; settings: salmonella enterica subsp. enterica serovar typhimurium, s9, 1.5 h; procedure, shortened: as §2

Row | SMILES | fold induction at 5 mg/ml [1] | fold change (FC) (Salmonella typhimurium [2]) | fold change (FC) (Salmonella typhimurium [3]) | fold change (FC) (Salmonella typhimurium [4]) | fold induction at 0.63 mg/ml [5] | IC50 (NIH3T3) [µM] | MIC (Nakaseomyces glabratus) [µg/mL] | Ratio (Salmonella typhimurium [6]) | fold change (FC) (Salmonella typhimurium [7]) | fold change (FC) (Salmonella typhimurium [8]) | MIC (Candida albicans) [µg/mL] | Ratio (Salmonella typhimurium [9]) | Ratio (Salmonella typhimurium [10]) | fold change (FC) (Salmonella typhimurium [11]) | MIC (Pichia kudriavzevii) [µg/mL] | Ratio (Salmonella typhimurium [12]) | fold change (FC) (Salmonella typhimurium [13]) | Ratio (Salmonella typhimurium [14]) | fold change (FC) (Salmonella typhimurium [15]) | fold change (FC) (Salmonella typhimurium [16]) | further results
1 | Cn1nnnc1SCC(=O)N/N=C/c1ccccc1[N+](=O)[O-] | 1.19 | 2.78 | 1.96 | 1.93 | 1.23 | 2020 | 500 (≈ 1560 µM) | 0.969 | 1.63 | 1.67 | 500 (≈ 1560 µM) | 0.913 | 0.922 | 1.28 | 125 (≈ 389 µM) | 1.509 | 1.7 | 1.022 | 1.78 | 1.63 | fold induction at 2.5 mg/ml [17]: 1.63; MIC (Cyberlindnera jadinii): 250 µg/mL (≈ 778 µM); fold change (FC) (Salmonella typhimurium [18]): 1
2 | Cn1nnnc1SCC(=O)N/N=C/c1ccc(O)cc1 | 0.419 | 0.13 | 0.13 | 0.59 | 0.797 | 632 | 1000 (≈ 3420 µM) | 1.13 | 0.13 | 0.66 | 500 (≈ 1710 µM) | 2.139 | 1.663 | 0.7 | 500 (≈ 1710 µM) | 1.181 | 0.82 | 1.098 | 0.32 | 0.52 | fold induction at 2.5 mg/ml [17]: 0.979; MIC (Cyberlindnera jadinii): 500 µg/mL (≈ 1710 µM); fold change (FC) (Salmonella typhimurium [18]): 0.32
3 | COc1ccc(/C=N/NC(=O)CSc2nnnn2C)cc1 | 0.568 | 0.33 | 0.33 | 0.81 | 0.814 | > 10000 | 500 (≈ 1630 µM) | 1.117 | 0.16 | 0.7 | 500 (≈ 1630 µM) | 2.261 | 1.83 | 0.89 | 125 (≈ 408 µM) | 1.357 | 0.5 | 1.137 | 0.32 | 0.16 | fold induction at 2.5 mg/ml [17]: 1.04; MIC (Cyberlindnera jadinii): 250 µg/mL (≈ 816 µM); fold change (FC) (Salmonella typhimurium [18]): 0.42
4 | Cn1nnnc1SCC(=O)N/N=C/c1ccccc1F | 0.284 | 0.32 | 0.95 | 0.88 | 0.936 | 2000 | 250 (≈ 849 µM) | 0.935 | 1.59 | 0.23 | 125 (≈ 425 µM) | 2.579 | 1.699 | 0.66 | 500 (≈ 1700 µM) | 1.312 | 0.58 | 1.084 | 1 | 0.64 | fold induction at 2.5 mg/ml [17]: 0.779; MIC (Cyberlindnera jadinii): 125 µg/mL (≈ 425 µM); fold change (FC) (Salmonella typhimurium [18]): 0.29
5 | CN(C)c1ccc(/C=N/NC(=O)CSc2nnnn2C)cc1 | 0.379 | 0.64 | 0 | 0.26 | 0.704 | 316 | 500 (≈ 1570 µM) | 1.268 | 1.27 | 1.9 | 125 (≈ 391 µM) | 2.82 | 1.992 | 0.18 | 62.5 (≈ 196 µM) | 1.36 | 0.26 | 1.191 | 1 | 0.32 | fold induction at 2.5 mg/ml [17]: 0.88; MIC (Cyberlindnera jadinii): 125 µg/mL (≈ 391 µM); fold change (FC) (Salmonella typhimurium [18]): 0.86
